Experimental data as given in article PMC9292928 (British Journal of Pharmacology, 2021).
“Also recorded” adds a separate entry of the source. Read-outs that look alike come from different tables or passages of the source.

Key:
[1] = test system: hyperthermia‐induced seizures in Scn1a +/− mice; assay: Hyperthermia-induced seizures in Scn1a+/− mice; format: in vivo, mouse; conditions: for Effective (anticonvulsant) dose against hyperthermia-induced seizures: i.p.
In short: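 Male and female Scn1a+/− F1 mice (congenic 129S6 heterozygotes × C57BL/6J), P14–16, got a single i.p. dose of vehicle or test compound, n = 12–18. Pretreatment time was set per compound from time-to-peak data (15–120 min), with matched vehicle controls. A rectal probe went in 15 min before, followed by 5-min acclimation. Core temperature was raised 0.5°C every 2 min until the first clonic convulsion with loss of posture, or to 42.5°C held 3 min. Thresholds were compared by log-rank Mantel–Cox.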

[2] = molecular target: T1, GPR55 (Homo sapiens, UniProt Q9Y2T6); assay: GPR55 ERK phosphorylation assay in HEK293 cells; format: cell-based; conditions: for EC80 concentration for GPR55 activation (pERK): agonist alone
[3] = Solubility of dosing preparations; format: physicochemical; conditions: for State of dosing preparation: ethanol:Tween 80:saline (1:1:18), 10 ml·kg−1, CBGV 100, CBDV 60, CBG 30 mg·kg−1; for Aqueous solubility: reason for not testing 100 mg·kg−1
[4] = test system: spontaneous GTCS and survival of Scn1a +/− mice; assay: Spontaneous seizures; format: in vivo, mouse
In short: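 Male and female Scn1a+/− mice were primed with one hyperthermia-induced seizure at P18. They were cooled on a pad to a 37°C core temperature at the onset of clonic convulsion. Test compound was then given subchronically in chow. Spontaneous GTCS were counted blind from continuous video over 60 h, and dosing continued to P30 for survival. Seizure-free proportion was analysed by Fisher's exact test; frequency by one-way ANOVA with Dunnett's test.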

[5] = test system: 6‐Hz threshold test, Swiss male mice; assay: 6-Hz threshold test; format: in vivo, mouse; conditions: n = 12; for CC50 vs vehicle, 6-Hz threshold test: 45 min pretreatment
[6] = Plasma concentrations in experimental Scn1a+/− mice; format: in vivo, mouse
In short: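 Acute cohorts (n = 5–10) were anaesthetised with isoflurane directly after the hyperthermia protocol, and whole blood was taken by cardiac puncture. Plasma was stored at −80°C. Subchronic cohorts received drug orally in chow, with plasma collected on P31 within 30 min of lights on. Clobazam pretreatment was 30 min and test compound pretreatment 45 min before the hyperthermia time point.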

[7] = test system: 168 GPCRs and 74 orphan GPCRs; assay: Eurofins DiscoverX PathHunter β-arrestin GPCR screen; format: cell-based; conditions: 3 μM
[8] = molecular target: cannabinoid CB1 receptor (Homo sapiens, UniProt P21554); assay: Eurofins DiscoverX PathHunter β-arrestin GPCR screen, CB1; format: cell-based; conditions: 3 μM
[9] = molecular target: cannabinoid CB2 receptor (Homo sapiens, UniProt P34972); assay: Eurofins DiscoverX PathHunter β-arrestin GPCR screen, CB2; format: cell-based; conditions: 3 μM
[10] = molecular target: T1, GPR55; assay: Eurofins DiscoverX PathHunter β-arrestin GPCR screen, GPR55; format: cell-based; conditions: 3 μM
[11] = molecular target: human TRPV1 (Homo sapiens, UniProt Q8NER1); assay: TRPV1 intracellular calcium assay; format: cell-based
[12] = molecular target: T2, concatenated human γ2–β2–α1–β2–α1 GABA receptor (Homo sapiens, UniProt P14867+P18507+P47870); assay: Two-electrode voltage clamp, GABA-evoked currents in Xenopus oocytes; format: cell-based
In short: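 Two-electrode voltage clamp used Xenopus oocytes expressing concatenated human γ2–β2–α1–β2–α1 receptors. GABA (15 μM) was applied three times with 7–12 min washout, and currents were normalised to the mean of the last two applications. Preincubation was 60 s. Per cent modulation came from a published equation, and the Hill equation fit gave Imax and EC50, n = 5.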

[13] = molecular target: T2, concatenated human γ2–β2–α1–β2–α1 GABA receptor; assay: GABAA receptor desensitization assay in Xenopus oocytes; format: cell-based; conditions: 10 μM CBGA, 180-s preincubation, 1 mM GABA; 103 ± 3% without preincubation
[14] = ref Anderson, Low, et al., 2019; cited from earlier work
[15] = test system: hyperthermia‐induced seizures in Scn1a +/− mice; conditions: cited from earlier work
[16] = test system: MES threshold test, Swiss male mice; assay: Maximal electroshock; format: in vivo, mouse; conditions: 300 mg·kg−1, 15 min prior, n = 12
In short: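 Swiss male mice, n = 12; the positive control was given 15 min before shock. Corneal electroshocks were 60 Hz, 0.4 s, 0.5-ms rectangular pulses, starting at 50 mA. A blinded observer scored GTCS with full hindlimb extension (hindlimbs at 180° to torso).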

[17] = test system: MES‐induced seizures; conditions: ref Hawkins et al., 2017; Luszczki et al., 2003; Miller et al., 1986; cited from earlier work
[18] = test system: Scn1a +/− mice; conditions: ref Hawkins et al., 2017; Luszczki et al., 2003; Miller et al., 1986; cited from earlier work
[19] = test system: pentylenetetrazole (PTZ)‐induced seizures; conditions: ref Hill et al., 2010; cited from earlier work
[20] = 100 mg·kg−1 single i.p., Scn1a+/− mice P14–16
[21] = over all doses tested, single i.p., Scn1a+/− mice P14–16
[22] = 30 mg·kg−1 single i.p., Scn1a+/− mice P14–16
[23] = acute i.p., CBGA 30 mg·kg−1 + clobazam 1 mg·kg−1
[24] = Scn1a+/− mice, ref Anderson et al., 2021

Chain of human TRPV1 (Q8NER1 whole entry): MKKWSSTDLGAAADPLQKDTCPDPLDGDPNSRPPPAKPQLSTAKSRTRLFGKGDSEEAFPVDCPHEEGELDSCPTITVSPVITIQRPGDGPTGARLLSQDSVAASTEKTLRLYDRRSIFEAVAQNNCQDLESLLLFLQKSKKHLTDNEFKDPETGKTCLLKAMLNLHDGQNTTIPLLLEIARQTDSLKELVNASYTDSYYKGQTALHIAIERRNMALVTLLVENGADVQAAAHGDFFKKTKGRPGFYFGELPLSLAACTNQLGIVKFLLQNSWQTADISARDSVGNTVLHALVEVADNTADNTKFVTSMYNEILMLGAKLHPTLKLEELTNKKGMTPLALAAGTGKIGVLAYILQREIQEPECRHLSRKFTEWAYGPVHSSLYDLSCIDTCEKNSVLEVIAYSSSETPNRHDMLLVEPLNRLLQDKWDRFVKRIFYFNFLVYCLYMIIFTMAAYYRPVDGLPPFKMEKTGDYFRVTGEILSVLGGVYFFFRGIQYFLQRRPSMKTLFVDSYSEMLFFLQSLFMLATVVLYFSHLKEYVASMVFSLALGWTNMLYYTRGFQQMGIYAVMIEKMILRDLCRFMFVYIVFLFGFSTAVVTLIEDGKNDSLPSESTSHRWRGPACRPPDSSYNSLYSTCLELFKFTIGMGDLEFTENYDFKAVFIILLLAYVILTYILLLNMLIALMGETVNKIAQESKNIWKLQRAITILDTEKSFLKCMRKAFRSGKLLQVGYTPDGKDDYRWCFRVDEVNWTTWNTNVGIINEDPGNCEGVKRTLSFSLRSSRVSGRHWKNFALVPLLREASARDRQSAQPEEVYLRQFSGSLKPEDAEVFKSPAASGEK
T1 sequence (Q9Y2T6 whole entry): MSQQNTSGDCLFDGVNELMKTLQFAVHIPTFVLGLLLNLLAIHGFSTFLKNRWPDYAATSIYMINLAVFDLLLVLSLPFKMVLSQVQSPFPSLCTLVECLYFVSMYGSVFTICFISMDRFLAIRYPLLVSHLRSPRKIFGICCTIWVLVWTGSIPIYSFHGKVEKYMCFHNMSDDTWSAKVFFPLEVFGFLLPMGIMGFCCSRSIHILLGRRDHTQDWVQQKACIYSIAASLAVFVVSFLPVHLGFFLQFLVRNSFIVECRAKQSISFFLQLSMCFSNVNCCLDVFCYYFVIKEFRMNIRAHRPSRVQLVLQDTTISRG
T2 sequence (P14867 28-456): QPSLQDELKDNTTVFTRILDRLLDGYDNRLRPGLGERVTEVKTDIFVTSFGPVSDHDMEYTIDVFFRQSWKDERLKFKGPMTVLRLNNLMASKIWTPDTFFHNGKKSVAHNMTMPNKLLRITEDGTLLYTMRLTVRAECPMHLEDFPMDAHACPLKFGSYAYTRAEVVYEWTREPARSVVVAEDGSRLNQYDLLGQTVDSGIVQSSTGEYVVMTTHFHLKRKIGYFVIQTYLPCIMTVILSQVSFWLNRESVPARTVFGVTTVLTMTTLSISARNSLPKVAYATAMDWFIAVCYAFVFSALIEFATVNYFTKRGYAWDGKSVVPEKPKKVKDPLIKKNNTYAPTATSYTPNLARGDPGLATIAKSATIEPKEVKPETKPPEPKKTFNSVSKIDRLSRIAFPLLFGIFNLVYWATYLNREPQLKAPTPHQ
T2 sequence (P47870 26-512): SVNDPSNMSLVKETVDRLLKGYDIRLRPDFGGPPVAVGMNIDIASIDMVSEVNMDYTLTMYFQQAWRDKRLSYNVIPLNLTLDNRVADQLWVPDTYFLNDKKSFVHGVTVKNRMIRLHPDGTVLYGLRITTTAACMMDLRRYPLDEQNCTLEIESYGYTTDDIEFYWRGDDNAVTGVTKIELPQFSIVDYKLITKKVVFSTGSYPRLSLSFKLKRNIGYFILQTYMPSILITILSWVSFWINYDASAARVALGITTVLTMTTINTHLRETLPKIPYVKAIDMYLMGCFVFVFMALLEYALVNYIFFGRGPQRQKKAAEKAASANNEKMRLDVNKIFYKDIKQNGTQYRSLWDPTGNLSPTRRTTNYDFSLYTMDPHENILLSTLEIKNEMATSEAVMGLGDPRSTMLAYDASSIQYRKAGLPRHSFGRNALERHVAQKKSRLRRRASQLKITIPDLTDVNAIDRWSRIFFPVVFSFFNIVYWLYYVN
T2 sequence (P18507 40-475): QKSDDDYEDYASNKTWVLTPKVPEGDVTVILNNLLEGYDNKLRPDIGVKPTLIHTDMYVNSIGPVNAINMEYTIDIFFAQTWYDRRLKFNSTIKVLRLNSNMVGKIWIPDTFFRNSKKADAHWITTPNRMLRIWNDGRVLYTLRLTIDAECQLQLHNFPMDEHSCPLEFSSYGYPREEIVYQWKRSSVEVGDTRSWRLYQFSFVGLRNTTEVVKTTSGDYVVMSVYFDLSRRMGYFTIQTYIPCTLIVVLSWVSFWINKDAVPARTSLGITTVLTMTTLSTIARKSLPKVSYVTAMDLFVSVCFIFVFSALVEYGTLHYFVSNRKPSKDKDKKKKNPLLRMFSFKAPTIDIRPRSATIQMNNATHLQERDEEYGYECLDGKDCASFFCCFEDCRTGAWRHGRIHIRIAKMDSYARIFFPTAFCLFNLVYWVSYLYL
Chain of cannabinoid CB2 receptor (P34972 whole entry): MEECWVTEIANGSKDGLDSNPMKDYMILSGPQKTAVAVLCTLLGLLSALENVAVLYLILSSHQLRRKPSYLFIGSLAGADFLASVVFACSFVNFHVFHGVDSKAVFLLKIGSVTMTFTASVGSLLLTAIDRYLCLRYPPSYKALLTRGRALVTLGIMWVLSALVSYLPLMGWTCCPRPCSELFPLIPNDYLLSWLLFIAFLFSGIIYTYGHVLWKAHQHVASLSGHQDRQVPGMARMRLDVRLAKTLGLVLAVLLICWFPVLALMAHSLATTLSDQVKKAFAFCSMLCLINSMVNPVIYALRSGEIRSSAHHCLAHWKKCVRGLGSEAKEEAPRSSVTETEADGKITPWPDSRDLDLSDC
Chain of cannabinoid CB1 receptor (P21554 whole entry): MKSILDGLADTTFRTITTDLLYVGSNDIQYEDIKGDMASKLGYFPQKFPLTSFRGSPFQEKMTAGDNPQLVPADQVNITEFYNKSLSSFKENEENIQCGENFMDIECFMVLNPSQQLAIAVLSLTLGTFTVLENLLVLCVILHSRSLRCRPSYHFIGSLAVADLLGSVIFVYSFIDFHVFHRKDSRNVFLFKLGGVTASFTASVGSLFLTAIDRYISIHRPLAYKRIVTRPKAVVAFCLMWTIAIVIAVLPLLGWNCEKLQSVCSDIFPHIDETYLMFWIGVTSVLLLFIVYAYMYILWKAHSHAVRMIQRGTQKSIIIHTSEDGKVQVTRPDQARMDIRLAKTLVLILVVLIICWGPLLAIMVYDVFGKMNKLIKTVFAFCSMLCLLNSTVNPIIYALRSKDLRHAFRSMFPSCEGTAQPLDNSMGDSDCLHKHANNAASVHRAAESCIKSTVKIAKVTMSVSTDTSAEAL

C=C(C)[C@@H]1CCC(C)=C[C@H]1c1c(O)cc(CCC)c(C(=O)O)c1O [CBDVA, cannabidivarinic acid]
Temperature threshold for GTCS induced by hyperthermia vs vehicle [1, 20]: significantly elevated | Effective (anticonvulsant) dose against hyperthermia-induced seizures ([1]; Scn1a+/− mice): 100 mg/kg

CCCc1cc(O)c(C/C=C(\C)CCC=C(C)C)c(O)c1C(=O)O [CBGVA, cannabigerovarinic acid]
Temperature threshold for GTCS induced by hyperthermia vs vehicle [1, 20]: significantly elevated | Effective (anticonvulsant) dose against hyperthermia-induced seizures ([1]; Scn1a+/− mice): 100 mg/kg

COc1ccc(S(=O)(=O)N2CCOCC2)cc1NC(=O)c1cc2c(s1)CCCC2 [ML‐186, reference compound]
EC80 concentration for GPR55 activation (pERK) [2]: 0.45 μM

CCCc1cc(O)c(C/C=C(\C)CCC=C(C)C)c(O)c1 [CBGV, cannabigerivarin]
Temperature threshold for GTCS induced by hyperthermia vs vehicle [1, 21]: Neither cannabigerol (CBG) nor cannabigerivarin (CBGV) affected thresholds | State of dosing preparation [3]: suspension

CCCCCc1cc(O)c(C/C=C(\C)CCC=C(C)C)c(O)c1C(=O)O [CBGA, cannabigerolic acid]
Temperature threshold for GTCS induced by hyperthermia vs vehicle [1, 22]: anticonvulsant; also recorded: significantly elevated | Temperature threshold for GTCS induced by hyperthermia vs vehicle [1, 20]: anticonvulsant | Effective (anticonvulsant) dose against hyperthermia-induced seizures ([1]; Scn1a+/− mice): 30 mg/kg | Temperature threshold for GTCS induced by hyperthermia vs vehicle [1, 21]: dose‐dependently increased | Spontaneous GTCS frequency ([4]; 2500 mg·kg−1 chow, oral subchronic, 60-h recording): significantly increased | Survival to P30 relative to controls ([4]; 1400 and 2500 mg·kg−1 chow, oral): did not differ | Proportion of mice experiencing GTCS during observation period ([4]; 1400 and 2500 mg·kg−1 chow, oral subchronic, 60-h recording): Neither dose of CBGA affected | CC50 vs vehicle, 6-Hz threshold test ([5]; 10 mg·kg−1 i.p.): significantly lower | CC50 vs vehicle, 6-Hz threshold test ([5]; 30 mg·kg−1 i.p.): significantly lower | CC50 vs vehicle, 6-Hz threshold test ([5]; 100 mg·kg−1 i.p.): did not differ from vehicle | Plasma concentration of CBGA on cotreatment with clobazam [6, 23]: significantly increased | Plasma CBGA concentrations on cotreatment with clobazam ([6]; subchronic, chow): no effect | Agonist or antagonist activity at 242 GPCRs [7]: No agonist or antagonist activity | Effect at cannabinoid CB1 receptor [8]: did not affect | Effect at cannabinoid CB2 receptor [9]: did not affect | Agonist activity at GPR55 [10]: not an agonist | IC50 ([2]; IC50, inhibition of GPR55 activation, rounded value of the discussion): ~5 µM | IC50 ([2]; IC50, inhibition of LPI-mediated GPR55 activity (pERK), LPI 4 μM (EC80)): 5.7 µM | IC50 ([2]; IC50, inhibition of ML-186-mediated GPR55 activity (pERK), ML-186 0.45 μM (EC80)): 4.8 µM | Mode of antagonism at GPR55 ([2]; ML-186 concentration–response curves with varying CBGA): non‐competitive antagonist | IC50 [11]: 22 µM | Non-specific calcium influx ([11]; 30 and 100 μM CBGA, wildtype and TRPV1-expressing cells): non‐specific increase in intracellular calcium | Agonist activity at TRPV1 ([11]; calcium influx): did not display agonist activity | Modulation of GABA-evoked currents at high concentration ([12]; 30 μM CBGA, GABA 15 μM): substantially reduced | EC50 ([12]; EC50, positive modulation of GABA-evoked currents, GABA 15 μM): 0.91 µM | Emax ([12]; read-out: Maximum modulation of GABA-evoked peak currents (E max)): 271 ± 40% | Peak GABA current after preincubation (percentage of GABA response) [13]: 31 ± 11% | Brain penetration [14]: 2% | Brain–plasma ratio [14]: 0.02

CCCCCc1cc2c(c(O)c1C(=O)O)C=CC(C)(CCC=C(C)C)O2 (stereo not drawn) [CBCA, cannabichromenic acid]
Effect against hyperthermia-induced seizures [15, 24]: anticonvulsant effects

O=C1CC(=O)N(c2ccccc2)c2cc(Cl)ccc2N1 [N‐desmethylclobazam]
Plasma concentrations of N-desmethylclobazam on CBGA co-administration [6, 23]: reduced | Plasma concentrations of N-desmethylclobazam when clobazam combined with CBGA ([6]; subchronic, chow): significantly lower

CCCC(CCC)C(=O)O [valproic acid, reference compound]
Protection against seizure activity, MES threshold test [16]: 100% | Protection against seizure activity, 6-Hz threshold test ([5]; 300 mg·kg−1, 15 min prior): 100%

C=C(C)[C@@H]1CCC(C)=C[C@H]1c1c(O)cc(CCC)cc1O [CBDV, cannabidivarin]
Temperature threshold for GTCS induced by hyperthermia vs vehicle [1, 22]: increase in GTCS temperature threshold | State of dosing preparation [3]: near solubility limits | Aqueous solubility [3]: poor aqueous solubility

lysophosphatidylinositol [LPI, reference compound]
EC80 concentration for GPR55 activation (pERK) [2]: 4 μM

CCCCCc1cc(O)c(C/C=C(\C)CCC=C(C)C)c(O)c1 [CBG, cannabigerol]
Mice seizure free (protected from GTCS) ([1]; 0.3 mg·kg−1 i.p., n = 12–18 per group): four | Temperature threshold for GTCS induced by hyperthermia vs vehicle [1, 21]: Neither cannabigerol (CBG) nor cannabigerivarin (CBGV) affected thresholds | State of dosing preparation [3]: near solubility limits | Aqueous solubility [3]: poor aqueous solubility

C=C(C)[C@@H]1CCC(C)=C[C@H]1c1c(O)cc(CCCCC)cc1O [CBD, cannabidiol]
Effect against hyperthermia-induced seizures ([15]; 100 mg·kg−1, ref Anderson, Absalom, et al., 2019, Anderson et al., 2020, Kaplan et al., 2017): anticonvulsant

Nc1nnc(-c2cccc(Cl)c2Cl)c(N)n1 [Lamotrigine]
Effect against MES-induced seizures [17]: anticonvulsant | Effect on seizures in Scn1a+/− mice [18]: proconvulsant

CCCc1cc(O)c2c(c1)OC(C)(C)[C@@H]1CCC(C)=C[C@@H]21 [Δ^9‐THCV, tetrahydrocannabivarin]
Temperature threshold for GTCS induced by hyperthermia vs vehicle ([1]; 3 mg·kg−1 single i.p., Scn1a+/− mice P14–16): proconvulsant | Effect against PTZ-induced seizures [19]: anticonvulsant effects

CN1C(=O)CC(=O)N(c2ccccc2)c2cc(Cl)ccc21 [clobazam, reference compound]
Temperature threshold for GTCS induced by hyperthermia vs vehicle ([1]; 1 mg·kg−1 single i.p., Scn1a+/− mice): significantly elevated | Spontaneous GTCS frequency ([4]; 80 mg clobazam·kg−1 chow, oral, 60-h recording): significantly reducing | Survival to P30 ([4]; clobazam 80 mg·kg−1 chow alone or plus CBGA 1400 mg·kg−1 chow): neither treatment had any effect | Proportion of mice displaying GTCS ([4]; clobazam 80 mg·kg−1 chow alone or plus CBGA 1400 mg·kg−1 chow, controls 63%): 35% | Plasma clobazam concentrations on CBGA co-administration [6, 23]: did not affect

CCCc1cc2c(c(O)c1C(=O)O)C=CC(C)(CCC=C(C)C)O2 (stereo not drawn) [CBCVA, cannabichromevarinic acid]
Effect against hyperthermia-induced seizures [15, 24]: anticonvulsant effects
